Shown are actives, neighbours in structure and some others; about 3.3% of the full set was active somewhere.
Arr AP2 block = inhibitors of beta-arrestin/AP2 binding, primary screen, biochemical, GPCR trafficking, flow cytometry. FITC-arrestin peptide / GST-AP2 beads; AP2 beta2 appendage carries R879A mutation. inhibition, % at 10 µM. 340,000 compounds, 0.31% hits;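 active = inhibition above a set limit, near 3 SD of compounds lacking own fluorescence, cut at about 54% in these data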
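Test system: GST-tagged AP2 beta2-adaptin appendage (R879A) on 4 µm glutathione beads; also added: fluorescein-tagged arrestin peptide at 50 nM final; timing: 12 min plus 1 h, RT; signal: flow cytometry, FL1 (488/535 nm); read-out: percent drop in bead-associated FITC signal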
PfM18AAP inh-1 = PfM18AAP inhibitors, malaria aminopeptidase, primary screen, biochemical, QFRET, recombinant enzyme; 290,000 compounds, 1.2% hits; inhibition, % at 7.35 µM; H-Glu-NHMec fluorogenic cleavage; M18 aspartyl aminopeptidase (Plasmodium falciparum 3D7); AID 1822, 2009;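 active = inhibition above the campaign mean inhibition over all tested compounds plus 3 SD, cut at about 28% in these data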
HTR2A ag = mouse Htr2a agonists via beta-arrestin recruitment, primary screen, cell-based, luminescence | CHO-K1 mHTR2A beta-arrestin complementation; percent of 30 µM serotonin response | 5-hydroxytryptamine receptor 2A (Mus musculus), P35363 | AID 624169, 2012 | activation, % at 7.6 µM | 360,000 compounds, 0.66% hits;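 active = activation above a run cutoff, the mean activation of all tested compounds plus 3 SD, cut at about 14% in these data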
CendR NRP1 mod = modulators of CendR peptide binding to NRP-1, primary screen, biochemical, fluorescence polarization, uHTS. Neuropilin-1 (Homo sapiens), O14786. FAM-RPARPAR peptide binding to NRP-1. 360,000 compounds, 0.85% hits. inhibition, % at 25 µM. AID 602438, 2012;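 active = inhibition or corrected inhibition above about 18%, plus a signal ratio from 0.5 to 1.5, limit read from the data, passing the limit was not always enough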
sPLA2-III inh = human group III sPLA2 inhibitors, primary screen, biochemical, QFRET, BODIPY PC-A2 liposome substrate | QFRET BODIPY PC-A2 liposome hydrolysis, fluorescence | inhibition, % at 12.2 µM | 370,000 compounds, 0.56% hits | AID 743126, 2013;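 active = inhibition above mean plus 3 SD of compounds lying within the high and low control bounds, cut at about 19% in these data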
Lipid droplet = inhibitors of hepatocyte lipid droplet formation, primary screen, imaging, high-throughput imaging, BODIPY stain | AML12 mouse hepatocytes, oleate lipid droplets | inhibition, % at 6.5 µM | 240,000 compounds, 0.4% hits;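 active = lipid droplet intensity inhibited by at least 50%, with more than 500 cells counted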
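Assay system: AML12 mouse liver cells | Compound dosing: One dose, 6.5 µM compound | Read-out basis: Droplet intensity reduction, % inhibition | Measured by: Fluorescence imaging, 20x objective, two fields per well | Schedule: Overnight treatment with compound plus oleate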
PfM18AAP inh-2 = PfM18AAP inhibitors, malaria aminopeptidase, confirmation, biochemical, QFRET, recombinant enzyme, triplicate | shares compounds with PfM18AAP inh-1 | H-Glu-NHMec fluorogenic cleavage | 2,400 compounds, 28% hits | inhibition, % at 7.35 µM | AID 2170, 2009;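 active = mean inhibition over replicate wells above the hit cutoff set for the earlier primary screen, cut at about 29% in these data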
CTSL1 counter = cathepsin L1 inhibitors, retest, confirmation, counter-screen for PFM18AAP inhibitor project, biochemical, QFRET, triplicate | shares compounds with PfM18AAP inh-1 | purified cathepsin L1, Z-Leu-Arg-MCA fluorescence | inhibition, % at 5.96 µM | 2,400 tested, under 10 active | AID 2178, 2009;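 active = average inhibition across replicates above the hit cutoff set in the earlier primary screen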
Target sequence (P07711 whole entry, looked up): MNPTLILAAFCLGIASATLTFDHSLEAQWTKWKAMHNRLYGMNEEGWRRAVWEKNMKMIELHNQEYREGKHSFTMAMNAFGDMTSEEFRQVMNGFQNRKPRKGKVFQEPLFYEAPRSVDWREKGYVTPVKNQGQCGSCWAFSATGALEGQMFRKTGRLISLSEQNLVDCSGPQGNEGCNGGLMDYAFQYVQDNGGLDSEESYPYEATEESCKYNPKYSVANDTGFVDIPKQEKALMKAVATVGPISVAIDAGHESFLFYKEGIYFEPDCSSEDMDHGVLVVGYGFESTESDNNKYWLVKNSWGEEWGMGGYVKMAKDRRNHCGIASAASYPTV
A number is an active result; – = inactive; · = not tested or not shown.

SMILES	Arr AP2 block	PfM18AAP inh-1	HTR2A ag	CendR NRP1 mod	sPLA2-III inh	Lipid droplet	PfM18AAP inh-2	CTSL1 counter
COc1ccc(CNc2n[nH]c(NCc3ccc(OC)c(OC)c3)n2)cc1OC	–	47.3	–	19.5	–	–	–	–
COC(=O)[C@]12C[C@H](CC(=O)NCc3cccs3)C(=O)N(Cc3ccc4c(c3)OCO4)C1=C[C@H](C(C)(C)C)O[C@@H]2C	·	·	·	·	–	·	·	·
Cc1cc(NC(=O)NC2(C(F)(F)F)Oc3ccc(Cl)cc3O2)no1 (stereo not given)	–	88	–	–	·	–	83	–
CCNC(=S)NNC(=O)c1cccs1	–	36	–	–	–	·	–	–
Oc1ccc(/C=N/Nc2nccnc2Cl)c(O)c1	–	35.3	–	–	–	–	–	–
O=C1/C(=C/c2ccco2)SC(=S)N1CCC(=O)N1CCCCC1CCO (stereo not given)	–	32	–	–	–	–	–	–
O=C(CSc1nnc(-c2ccccn2)n1-c1ccccc1)Nc1ccc2c(c1)OCCO2	·	·	·	·	–	·	·	·
O=C1CCC[C@H]2C[C@H](NCc3cccc(Cl)c3)CC[C@]23CCCN13	·	·	·	·	–	·	·	·
O=C(Nc1ccc(C(=O)O)cc1)Nc1cccc2ccccc12	–	–	–	–	–	–	·	·
Cc1ccc(-n2c(N)c(C(N)=O)sc2=S)c(C)c1	–	39	–	–	–	·	–	–
Cc1ccc(O)c(N=CC2=C(O)c3ccccc3C2=O)c1	–	70.9	–	–	–	·	–	–
COc1ccc(/C=N/Nc2nccnc2Cl)cc1	–	35.6	–	–	–	–	–	–
COc1ccccc1N1CCN(CC(=O)Nc2nc(C)c(C(=O)N(C)C)s2)CC1	–	–	–	–	–	–	·	·
Cc1ccc(O)c(C=Nc2cc(C)ccc2O)c1	–	31.8	–	–	·	–	37.0	–
COc1ccc(N2C(=O)C(Cl)=C(N3CCOCC3)C2=O)cc1	–	33	–	–	–	–	–	25
NC(=O)c1ccc(N2CCN(c3ccccc3O)CC2)c([N+](=O)[O-])c1	–	36.4	–	–	–	–	–	–
CC(Oc1cccc(Cl)c1)C(=O)Nc1ccccc1C(=O)N1CCCCC1 (stereo not given)	–	·	–	–	–	·	·	·
Clc1ccc(-c2csc(NCC3CCCO3)n2)cc1 (stereo not given)	·	·	·	·	–	·	·	·
COc1ccc(S[C@]2(C(=O)N3CCCC3)CC(=O)N(S(=O)(=O)c3ccc(F)cc3)[C@@H]2c2ccc(OC)cc2)cc1	·	·	·	·	–	·	·	·
O=C(Nn1cnnc1)c1cc(Cl)cc(Cl)c1	–	47	–	–	–	–	32	–
C(=C\c1ccco1)/C=N/n1cnnc1	–	58	–	–	–	·	–	–
CC(C(=O)Nc1ncn[nH]1)N1C(=O)c2ccccc2C1=O (stereo not given)	–	51	–	–	–	–	51	–
COc1ccc(OC)c(S(=O)(=O)NCC2CCN(C(=O)C(=O)c3cc4ccccc4o3)CC2)c1	·	·	·	·	–	·	·	·
Cc1ccccc1-c1nnc(SCC(=O)N(C)c2c(N)n(Cc3ccccc3)c(=O)[nH]c2=O)n1C	–	·	–	–	–	·	·	·
O=C(c1cc(Cl)cc(Cl)c1)N1CCC2CC1c1cc(N3CCCCC3)ccc12 (stereo not given)	·	·	–	–	–	·	·	·
SMILES	Arr AP2 block	PfM18AAP inh-1	HTR2A ag	CendR NRP1 mod	sPLA2-III inh	Lipid droplet	PfM18AAP inh-2	CTSL1 counter
O=C(NNC1=C(C(=O)C(F)(F)F)CCC1)c1cccc(O)c1	–	–	–	–	–	–	·	·
O=C(C/C=N\OCc1ccc([N+](=O)[O-])cc1)Nc1ccccc1	–	33.4	–	–	–	–	–	–
COc1cccc(C(=O)Nc2ccc3c(c2)n(C)c(=O)n3C)c1	–	–	–	–	–	–	·	·
Cc1ccc(C(=O)C(NC(=O)c2ccco2)Nc2sc3c(c2C(N)=O)CCCC3)cc1 (stereo not given)	·	40	·	·	·	–	–	–
Cc1ccc2nc(C(C)(C)C)c(Cc3cccc(F)c3)n2c1	·	·	–	–	–	·	·	·
O=C(CN1C(=O)c2ccccc2S1(=O)=O)c1ccc(O)c(O)c1	–	47.4	–	–	–	–	35.3	–
CC(C)c1nnc(NC(=O)CSc2ncn[nH]2)s1	–	42	–	–	–	·	52	–
COCc1[nH]nc2c1C(c1ccccc1)NC2=O (stereo not given)	·	·	·	·	–	·	·	·
COCc1cn(CC[C@@H]2CC[C@@H](NC(=O)Nc3ccc4c(c3)OCO4)[C@@H](CO)O2)nn1	·	·	–	–	–	·	·	·
CN(C)/C=C(/C(=O)c1ccc(Cl)cc1)n1cncn1	–	40.3	–	–	–	·	–	–
CN(CC(=O)Nc1c(Cl)cccc1Cl)C(=O)C1CCN(C(=O)Nc2ccccc2)CC1	–	·	–	–	–	·	·	·
O=[N+]([O-])c1ccc(C(O)CN2CCN(c3ccccc3)CC2)cc1 (stereo not given)	–	–	–	–	–	–	·	·
CCCCCCCCN1C(=O)[C@@H](CC(=O)N2CCN(C(=O)C3CC3)CC2)C[C@@]2(C(=O)OC)C1=C[C@H](C(C)(C)C)O[C@@H]2C	·	·	·	·	–	·	·	·
Cc1ccc(CN2CCN(/N=C/c3ccc(C(=O)O)cc3)CC2)cc1	–	–	–	–	–	–	·	·
O=S(=O)(O)c1cc(O)c2c(O)c(N=Nc3cc(Cl)ccc3O)c(S(=O)(=O)O)cc2c1	–	45	–	–	·	–	29	–
